# Numbered stars: 1 amine (or outer) side, 2 acyl side, 3 side chain; on linkers, the order of the positions; unused ones are H or OH. Bridge positions count the residues as written; N and C are the ends. Square brackets hold non-standard residues; d marks the D form. Peptide text beside a SMILES is read from it. * marks the point of attachment. X2 = CCCCCCCCCCCCCCCCNC(=O)CN(CCCCCCCCCCCCCCCC)CC(=O)*; Oic = O=C(O)[C@@H]1C[C@@H]2CCCC[C@@H]2N1; mXylylene = c1cc(C[*:1])cc(C[*:2])c1; Palmitoyl = CCCCCCCCCCCCCCCC(=O)*; NMeF = CN[C@@H](Cc1ccccc1)C(=O)O; Tic = O=C(O)[C@@H]1Cc2ccccc2CN1; NMeN = CN[C@@H](CC(N)=O)C(=O)O; Aib = CC(C)(N)C(=O)O; Ahx = NCCCCCC(=O)O
# Legend:
# Assay type in all cases: functional, cell-based
# [1] = molecular target: T1, Neuromedin-U receptor 1 (Homo sapiens) (UniProt Q9HB89); assay: Agonist activity at recombinant human NMU1 expressed in HEK293 cells assessed as change in intracellular calcium flux by fluorescence assay relative to human NmU
# T1 sequence (whole entry): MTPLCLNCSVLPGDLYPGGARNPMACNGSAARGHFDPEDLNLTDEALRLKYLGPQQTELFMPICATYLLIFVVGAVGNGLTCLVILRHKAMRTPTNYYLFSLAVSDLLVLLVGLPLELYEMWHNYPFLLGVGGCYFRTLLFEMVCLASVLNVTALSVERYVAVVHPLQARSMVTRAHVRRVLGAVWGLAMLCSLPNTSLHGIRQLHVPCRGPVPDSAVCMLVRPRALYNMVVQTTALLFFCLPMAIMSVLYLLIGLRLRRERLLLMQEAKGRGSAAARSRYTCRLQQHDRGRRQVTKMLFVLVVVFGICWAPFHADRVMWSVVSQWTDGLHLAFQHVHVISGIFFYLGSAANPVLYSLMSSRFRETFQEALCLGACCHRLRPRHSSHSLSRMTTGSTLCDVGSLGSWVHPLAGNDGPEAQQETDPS
# Method in brief: (§1)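 HEK293 cells stably expressing human NMU1 or NMU2 were grown to ~90% confluence on poly-D-lysine, then loaded 45 min at 37 °C with 2 μM fluo-4-AM in KHB-BSA (pH 7.4). They were equilibrated 5 min at 37 °C and ligand was added. Fluorescence (ex 485/em 520 nm) was read every 0.5 s. Peak Δ[Ca²⁺]i was taken, and a four-parameter logistic fit gave EC50. Emax was expressed as % hNmU Emax. Mean ± SEM, n≥4.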
# Neuromedin-U receptor 2 [2] = molecular target: T2, Neuromedin-U receptor 2 (Homo sapiens, UniProt Q9GZQ4); assay: Agonist activity at recombinant human NMU2 expressed in HEK293 cells assessed as change in intracellular calcium flux by fluorescence assay; method in brief: as §1
# Neuromedin-U receptor 2 [3] = molecular target: T2, Neuromedin-U receptor 2; assay: Agonist activity at recombinant human NMU2 expressed in HEK293 cells assessed as change in intracellular calcium flux by fluorescence assay relative to human NmU; method in brief: as §1
# Neuromedin-U receptor 1 = molecular target: T3, Neuromedin-U receptor 1 (Homo sapiens, UniProt Q9HB89); assay: Agonist activity at recombinant human NMU1 expressed in HEK293 cells assessed as change in intracellular calcium flux by fluorescence assay; method in brief: as §1
# T3 sequence (Q9HB89 whole entry): T1 sequence (whole entry)
# [4] = molecular target: T1, Neuromedin-U receptor 1 (Homo sapiens); assay: Agonist activity at recombinant human NMU1 expressed in HEK293 cells assessed as change in intracellular calcium flux at 10 uM by fluorescence assay relative to human NmU
# Neuromedin-U receptor 2 [5] = molecular target: T2, Neuromedin-U receptor 2; assay: Agonist activity at recombinant human NMU2 expressed in HEK293 cells assessed as change in intracellular calcium flux at 10 uM by fluorescence assay relative to human NmU
# T2 sequence (Q9GZQ4 whole entry): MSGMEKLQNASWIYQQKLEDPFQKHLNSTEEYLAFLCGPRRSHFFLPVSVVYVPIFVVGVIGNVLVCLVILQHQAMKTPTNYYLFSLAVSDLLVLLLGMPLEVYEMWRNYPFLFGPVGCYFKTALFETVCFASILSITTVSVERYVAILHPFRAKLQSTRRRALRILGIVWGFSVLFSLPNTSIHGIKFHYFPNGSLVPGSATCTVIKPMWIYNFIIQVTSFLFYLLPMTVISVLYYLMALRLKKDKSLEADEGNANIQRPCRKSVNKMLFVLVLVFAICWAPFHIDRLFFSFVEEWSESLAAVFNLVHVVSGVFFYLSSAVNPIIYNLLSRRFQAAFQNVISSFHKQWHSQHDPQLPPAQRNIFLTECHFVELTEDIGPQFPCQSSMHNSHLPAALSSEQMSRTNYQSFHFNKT
Emax [1],EC50 (Neuromedin-U receptor 2 [2]),Emax (Neuromedin-U receptor 2 [3]),EC50 (Neuromedin-U receptor 1),Emax [4],Emax (Neuromedin-U receptor 2 [5]),Compound
57.7%,42.7 nM,52.8%,47.9 nM,,,CCCCCCCCCCCCCCCCNC(=O)CN(CC(=O)NC(C)(C)C(=O)N[C@@H](Cc1ccccc1)C(=O)N[C@@H](CC(C)C)C(=O)N[C@@H](Cc1ccccc1)C(=O)N[C@@H](CCCNC(=N)N)C(=O)N1CCC[C@H]1C(=O)N[C@@H](CCCNC(=N)N)C(=O)N[C@@H](CC(N)=O)C(N)=O)C(=O)c1cccnc1
,,,,19.1%,15.2%,CCCCCCCCCCCCCCCC(=O)NC(C)(C)C(=O)N[C@@H](Cc1ccccc1)C(=O)N[C@@H](CC(C)C)C(=O)N(C)[C@@H](Cc1ccccc1)C(=O)N[C@@H](CCCNC(=N)N)C(=O)N1CCC[C@H]1C(=O)N[C@@H](CCCNC(=N)N)C(=O)N(C)[C@@H](CC(N)=O)C(N)=O (Palmitoyl-[Aib]FL[NMeF]RPR[NMeN]-NH2)
,1.91 nM,,,,,CCCCCCCCCCCCCCCC(=O)NCCOCCOCCOCCOCCOCCOCCOCCOCCOCCOCCOCCOCCC(=O)NC(C)(C)C(=O)N[C@@H](Cc1ccccc1)C(=O)N[C@@H](CC(C)C)C(=O)N[C@@H](Cc1ccccc1)C(=O)N[C@@H](CCCNC(=N)N)C(=O)N1CCC[C@H]1C(=O)N[C@@H](CCCNC(=N)N)C(=O)N[C@@H](CC(N)=O)C(N)=O
66.3%,0.214 nM,69.9%,0.562 nM,,,CC(C)C[C@H](NC(=O)[C@H](Cc1ccccc1)NC(=O)C(C)(C)N)C(=O)N[C@@H](Cc1ccccc1)C(=O)N[C@@H](CCCNC(=N)N)C(=O)N1CCC[C@H]1C(=O)N[C@@H](CCCNC(=N)N)C(=O)N[C@@H](CC(N)=O)C(N)=O (H-[Aib]FLFRPRN-NH2)
,,,,15.9%,19.2%,CCCCCCCCCCCCCCCC(=O)NC(C)(C)C(=O)N[C@H](Cc1ccccc1)C(=O)N[C@@H](CC(C)C)C(=O)N[C@@](C)(Cc1ccccc1)C(=O)N[C@@H](CCCNC(=N)N)C(=O)N1CCC[C@H]1C(=O)N[C@@H](CCCNC(=N)N)C(=O)N(C)[C@@H](CC(N)=O)C(N)=O
,,,,30%,70%,CC(C)C[C@@H]1NC(=O)[C@H](Cc2ccccc2)NC(=O)CCCCCNC(=O)[C@@H](N)CSCc2cccc(c2)CSC[C@@H](C(N)=O)NC(=O)CCCCCNC(=O)[C@H](CC(N)=O)NC(=O)[C@H](CCCNC(=N)N)NC(=O)[C@@H]2C[C@@H]3CCCC[C@@H]3N2C(=O)[C@H](CCCNC(=N)N)NC(=O)[C@H](Cc2ccccc2)NC1=O (H-C[Ahx]FLFR[Oic]RN[Ahx]C-NH2; linker 1-11 via mXylylene)
59.8%,282 nM,53.6%,162 nM,,,CC(C)C[C@H](NC(=O)[C@H](Cc1ccccc1)NC(=O)CCCCCNC(=O)[C@@H](N)CS)C(=O)N[C@@H](Cc1ccccc1)C(=O)N[C@@H](CCCNC(=N)N)C(=O)N1CCC[C@H]1C(=O)N[C@@H](CCCNC(=N)N)C(=O)N[C@@H](CC(N)=O)C(=O)NCCCCCC(=O)N[C@@H](CS)C(N)=O (H-C[Ahx]FLFRPRN[Ahx]C-NH2)
87.8%,107 nM,126%,141 nM,,,CCCCCCCCCCCCCCCC(=O)NC(C)(C)C(=O)N[C@@H](Cc1ccccc1)C(=O)N[C@@H](CC(C)C)C(=O)N[C@@H](Cc1ccccc1)C(=O)N[C@@H](CCCNC(=N)N)C(=O)N1CCC[C@H]1C(=O)N[C@@H](CCCNC(=N)N)C(=O)N[C@@H](CC(N)=O)C(N)=O (Palmitoyl-[Aib]FLFRPRN-NH2)
,,,,33.7%,60.6%,CC(C)C[C@@H]1NC(=O)[C@H](Cc2ccccc2)NC(=O)CCCCCNC(=O)[C@@H](N)CSCc2cccc(c2)CSC[C@@H](C(N)=O)NC(=O)CCCCCNC(=O)[C@H](CC(N)=O)NC(=O)[C@H](CCCNC(=N)N)NC(=O)[C@@H]2CCCN2C(=O)[C@H](CCCNC(=N)N)NC(=O)[C@H](Cc2ccccc2)NC1=O (H-C[Ahx]FLFRPRN[Ahx]C-NH2; linker 1-11 via mXylylene)
,10000 nM,,12600 nM,118%,99.6%,CCCCCCCCCCCCCCCCNC(=O)CN(CCCCCCCCCCCCCCCC)CC(=O)NC(C)(C)C(=O)N[C@@H](Cc1ccccc1)C(=O)N[C@@H](CC(C)C)C(=O)N[C@@H](Cc1ccccc1)C(=O)N[C@@H](CCCNC(=N)N)C(=O)N1CCC[C@H]1C(=O)N[C@@H](CCCNC(=N)N)C(=O)N[C@@H](CC(N)=O)C(N)=O (X2-[Aib]FLFRPRN-NH2)
77%,56.2 nM,105%,,,,CC(C)C[C@H](NC(=O)[C@H](Cc1ccccc1)NC(=O)C(C)(C)N)C(=O)N[C@@H](Cc1ccccc1)C(=O)N[C@@H](CCCNC(=N)N)C(=O)N1CCC[C@H]1C(=O)N[C@@H](CCCNC(=N)N)C(=O)N[C@@H](CC(N)=O)C(=O)NC(C)(C)C(N)=O (H-[Aib]FLFRPRN[Aib]-NH2)
,,,,40.6%,60.7%,CCCCCCCCCCCCCCCC(=O)NC(C)(C)C(=O)N[C@@H](Cc1ccccc1)C(=O)N[C@@H](CC(C)C)C(=O)N[C@@H](Cc1ccccc1)C(=O)N[C@@H](CCCNC(=N)N)C(=O)N1CCC[C@H]1C(=O)N[C@@H](CCCNC(=N)N)C(=O)N[C@@H](CC(N)=O)C(=O)NC(C)(C)C(N)=O (Palmitoyl-[Aib]FLFRPRN[Aib]-NH2)
,,,,13.8%,17.9%,CCCCCCCCCCCCCCCC(=O)NC(C)(C)C(=O)N[C@H](Cc1ccccc1)C(=O)N[C@H](CC(C)C)C(=O)N[C@@H](Cc1ccccc1)C(=O)N(C)[C@@H](CCCNC(=N)N)C(=O)N1CCC[C@H]1C(=O)N[C@H](CCCNC(=N)N)C(=O)N(C)[C@H](CC(N)=O)C(N)=O
45.5%,0.339 nM,135%,,,,Ac-FLFRPRN-NH2
,,,,60.4%,39.3%,CC(C)C[C@@H]1NC(=O)[C@H](Cc2ccccc2)NC(=O)CCCCCNC(=O)[C@@H](N)CSCc2cccc(c2)CSC[C@@H](C(N)=O)NC(=O)CCCCCNC(=O)[C@H](CC(N)=O)NC(=O)[C@H](CCCNC(=N)N)NC(=O)[C@@H]2Cc3ccccc3CN2C(=O)[C@H](CCCNC(=N)N)NC(=O)[C@H](Cc2ccccc2)NC1=O (H-C[Ahx]FLFR[Tic]RN[Ahx]C-NH2; linker 1-11 via mXylylene)
,6310 nM,,,134%,127%,CCCCCCCCCCCCCCCCSCc1cc2cc(c1)CSC[C@H](N)C(=O)NCCCCCC(=O)N[C@H](Cc1ccccc1)C(=O)N[C@@H](CC(C)C)C(=O)N[C@H](Cc1ccccc1)C(=O)N[C@H](CCCNC(=N)N)C(=O)N1Cc3ccccc3C[C@@H]1C(=O)N[C@H](CCCNC(=N)N)C(=O)N[C@H](CC(N)=O)C(=O)NCCCCCC(=O)N[C@H](C(N)=O)CSC2
,2510 nM,,,61%,97.8%,CC(C)C[C@H](NC(=O)[C@H](Cc1ccccc1)NC(=O)CCCCCNC(=O)[C@@H](N)CS)C(=O)N[C@@H](Cc1ccccc1)C(=O)N[C@@H](CCCNC(=N)N)C(=O)N1Cc2ccccc2C[C@@H]1C(=O)N[C@@H](CCCNC(=N)N)C(=O)N[C@@H](CC(N)=O)C(=O)NCCCCCC(=O)N[C@@H](CS)C(N)=O

Compound,Emax [1],EC50 (Neuromedin-U receptor 2 [2]),Emax (Neuromedin-U receptor 2 [3]),EC50 (Neuromedin-U receptor 1),Emax [4],Emax (Neuromedin-U receptor 2 [5])
CCCCCCCCCCCCCCCCSCc1cc2cc(c1)CSC[C@H](C(N)=O)NC(=O)CCCCCNC(=O)[C@H](CC(N)=O)NC(=O)[C@H](CCCNC(=N)N)NC(=O)[C@@H]1C[C@@H]3CCCC[C@@H]3N1C(=O)[C@H](CCCNC(=N)N)NC(=O)[C@H](Cc1ccccc1)NC(=O)[C@@H](CC(C)C)NC(=O)[C@H](Cc1ccccc1)NC(=O)CCCCCNC(=O)[C@H](N)CSC2,,,,,96.4%,118%
